“Also recorded” adds a separate entry of the source. Where two headings read alike, the source gives them in different places.
Tests used:
human TRPV1 = human TRPV1 (Homo sapiens, UniProt Q8NER1); assay: hTRPV1 antagonism, inhibition of activation by capsaicin; assay type: cell-based
[1] = test system: capsaicin-induced hypothermia; assay: Inhibition of capsaicin-induced hypothermia after oral administration; design: species or system mouse; details: in vivo
[2] = test system: CCI-induced cold allodynia; assay: CCI-induced cold allodynia; assay type: in vivo; details: mouse, Bennett model, oral, 10 mg/kg
How it was run: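 Mice with chronic constriction injury (Bennett model) received test compound orally. Cold allodynia was then scored and expressed as % maximal possible effect. Groups were n = 10, reported as mean ± SEM, and compared with vehicle (p < 0.05).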

body temperature = assay: Body temperature study; assay type: in vivo, mouse; details: at the given doses, oral
[3] = capsaicin 100 nM, FLIPR, hTRPV1 expressed in CHO cells

human TRPV1, sequence (Q8NER1 whole entry): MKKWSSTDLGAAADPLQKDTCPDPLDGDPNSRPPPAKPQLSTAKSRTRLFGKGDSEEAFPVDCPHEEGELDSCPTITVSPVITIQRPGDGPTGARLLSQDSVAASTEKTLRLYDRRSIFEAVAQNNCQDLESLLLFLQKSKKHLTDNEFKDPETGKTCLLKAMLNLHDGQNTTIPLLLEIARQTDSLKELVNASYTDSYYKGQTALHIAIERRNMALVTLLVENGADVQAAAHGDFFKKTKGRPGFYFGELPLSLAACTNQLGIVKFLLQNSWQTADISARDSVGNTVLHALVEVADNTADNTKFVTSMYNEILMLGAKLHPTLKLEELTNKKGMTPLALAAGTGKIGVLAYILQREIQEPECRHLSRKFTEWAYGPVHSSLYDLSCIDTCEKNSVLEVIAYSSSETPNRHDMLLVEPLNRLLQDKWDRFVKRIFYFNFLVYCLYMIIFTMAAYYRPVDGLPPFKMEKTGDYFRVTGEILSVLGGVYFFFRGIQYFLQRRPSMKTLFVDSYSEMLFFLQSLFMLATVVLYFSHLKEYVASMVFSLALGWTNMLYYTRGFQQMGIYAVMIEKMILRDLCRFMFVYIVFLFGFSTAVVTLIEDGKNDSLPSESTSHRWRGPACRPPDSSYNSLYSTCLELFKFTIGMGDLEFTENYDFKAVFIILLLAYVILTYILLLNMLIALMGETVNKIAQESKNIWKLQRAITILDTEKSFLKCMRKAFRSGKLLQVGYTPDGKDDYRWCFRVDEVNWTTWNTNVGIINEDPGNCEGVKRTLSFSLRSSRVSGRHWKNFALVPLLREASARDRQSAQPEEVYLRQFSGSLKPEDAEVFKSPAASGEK

Compound: 2-(2-Fluoro-4-(methylsulfonamido)phenyl)-N-(2-(4-(4-fluorobenzyl)piperidin-1-yl)-4-(trifluoromethyl)benzyl)propanamide [Compound 20]
- Ki (human TRPV1; read-out: Ki (CAP), capsaicin 100 nM, FLIPR, hTRPV1 expressed in CHO cells): 0.4 nM

Compound: C[C@H](C(=O)NCc1ccc(C(F)(F)F)cc1SC1CCCCC1)c1ccc(NS(C)(=O)=O)c(F)c1 [Compound 44S]
- Effect on capsaicin-induced hypothermia in words [1]: blocked capsaicin-induced hypothermia
- max antiallodynic efficacy in cold allodynia, MPE [2]: 57 % MPE
- Hyperthermia / body temperature effect of compound alone (body temperature): without hyperthermia; also recorded: did not show any hyperthermia; also recorded: thermoneutral

Compound: CC(C(=O)NCc1ccc(C(F)(F)F)cc1-c1cccnc1)c1ccc(NS(C)(=O)=O)c(F)c1 (centres unmarked) [Compound 62, 2-(3-Fluoro-4-methanesulfonylamino-phenyl)-N-(2-pyridin-3-yl-4-trifluoromethylbe-nzyl)-propionamide]
- hTRPV1 antagonism in words (human TRPV1; [3]): weak antagonist

Compound: CC(C(=O)NCc1ccc(C(F)(F)F)cc1N1CCOCC1)c1ccc(NS(C)(=O)=O)c(F)c1 (centres unmarked) [Compound 27, 2-(3-Fluoro-4-methanesulfonylamino-phenyl)-N-(2-morpholin-4-yl-4-trifluoromethyl-benzyl)-propionamide]
- fold less potent than the corresponding piperidine surrogate (10) (human TRPV1; capsaicin antagonism, versus compound 10): ca. 4 fold

Compound: CC(C(=O)NCc1ccc(C(F)(F)F)cc1Cl)c1ccc(NS(C)(=O)=O)c(F)c1 (centres unmarked) [Compound 51, 2-(3-Fluoro-4-methanesulfonylamino-phenyl)-N-(2-chloro-4-trifluoromethyl-benzyl)-propionamide]
- hTRPV1 antagonism in words (human TRPV1; [3]): good antagonism

Compound: CCCCCCOc1cc(C(F)(F)F)ccc1CNC(=O)C(C)c1ccc(NS(C)(=O)=O)c(F)c1 (centres unmarked) [Compound 31, 2-(3-Fluoro-4-(methylsulfonamido)phenyl)-N-(2-(hexyloxy)-4(trifluoromethyl)benzyl)propanamide]
- Ki (human TRPV1): 0.7 to 0.8 nM

Compound: 2-(3-Fluoro-4-(methylsulfonamido)phenyl)-N-(2-cyclopentylthio-4-(trifluoromethyl)-benzyl)propanamide [Compound 49]
- hTRPV1 antagonism in words (human TRPV1; [3]): moderate antagonism

Compound: CC(C(=O)NCc1ccc(C(F)(F)F)cc1[N+](=O)[O-])c1ccc(NS(C)(=O)=O)c(F)c1 (centres unmarked) [Compound 52, 2-(3-Fluoro-4-methanesulfonylamino-phenyl)-N-(2-nitro-4-trifluoromethyl-benzyl)-propionamide]
- hTRPV1 antagonism in words (human TRPV1; [3]): weak antagonists

Compound: CC(C(=O)NCc1ccc(C(F)(F)F)cc1SC1CCCC1)c1ccc(NS(C)(=O)=O)c(F)c1 (centres unmarked) [Compound 43, 2-(3-Fluoro-4-(methylsulfonamido)phenyl)-N-(2-cyclopentylthio-4-(trifluoromethyl)-benzyl)propanamide]
- Effect on capsaicin-induced hypothermia in words [1]: blocked capsaicin-induced hypothermia
- Hyperthermia / body temperature effect of compound alone (body temperature): without hyperthermia; also recorded: did not show any hyperthermia; also recorded: thermoneutral

Compound: CC(C(=O)NCc1ccc(C(F)(F)F)cc1SCCCO)c1ccc(NS(C)(=O)=O)c(F)c1 (centres unmarked) [Compound 42, 2-(3-Fluoro-4-(methylsulfonamido)phenyl)-N-(2-((3-hydroxypropyl)thio)-4-(trifluoro-methyl)benzyl)propanamide]
- hTRPV1 antagonism in words (human TRPV1; [3]): loss of activity

Compound: CC(C(=O)NCc1ccc(C(F)(F)F)cc1F)c1ccc(NS(C)(=O)=O)c(F)c1 (centres unmarked) [Compound 50, 2-(3-Fluoro-4-methanesulfonylamino-phenyl)-N-(2-fluoro-4-trlfluoromethyl-benzyl)-propioamide]
- hTRPV1 antagonism in words (human TRPV1; [3]): weak antagonists

Reference: paper PMC6959537 (Bioorganic & medicinal chemistry, 2015)
